How the values were obtained:
[1] = system: Mus musculus; assay: The percent of the median survival time of test mice compared to control mice is determined for mice administered with 100 mg/kg compound; format: functional
[2] = system: Mus musculus; assay: The percent of the median survival time of test mice compared to control mice is determined for mice administered with 200 mg/kg compound; format: functional
[3] = system: Mus musculus; assay: Body Weight Difference (BWD) of test animals administered with 100 mg/kg compound is determined on day 5 for P388 tumor cells; format: functional
Procedure, shortened: (§1)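 P388 leukaemia: about 10^6 cells in ascitic fluid inoculated ip on day 0 (CD2F1 mice). Compound given ip in normal saline as a freshly prepared solution or suspension, once daily on days 1–5. Treated-minus-control body weight difference in g, taken as day 5 minus day 1 weight. Groups of six.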

[4] = system: Mus musculus; assay: Body Weight Difference (BWD) of test animals administered with 50 mg/kg compound is determined on day 5 for P388 tumor cells; format: functional; procedure, shortened: as §1
[5] = system: Mus musculus; assay: Body Weight Difference (BWD) of test animals administered with 25 mg/kg compound is determined on day 5 for P388 tumor cells; format: functional; procedure, shortened: as §1
[6] = system: Mus musculus; assay: Body Weight Difference (BWD) of test animals administered with 400 mg/kg compound is determined on day 5 for P388 tumor cells; format: functional; procedure, shortened: as §1
[7] = system: Mus musculus; assay: Ability of 200 mg/kg of compound to kill tumor cells in mice is expressed as the log of the tumor cell population at the onset of treatment minus the log of the tumor cell population at the end of treatment; format: functional
[8] = system: Mus musculus; assay: Toxicity day evaluation was carried out on day 5 for animal dosed with 50 mg/kg compound; 6/6; format: organism-based; design: dose 50 mg/kg; conditions: in vivo
[9] = system: Mus musculus; assay: Toxicity day evaluation was carried out on day 5 for animal dosed with 25 mg/kg compound; 6/6; format: organism-based; design: dose 25 mg/kg; conditions: in vivo
[10] = system: Mus musculus; assay: Body Weight Difference (BWD) of test animals administered with 200 mg/kg compound is determined on day 5 for P388 tumor cells; format: functional; procedure, shortened: as §1
[11] = system: Mus musculus; assay: The percent of the median survival time of test mice compared to control mice is determined for mice administered with 400 mg/kg compound; format: functional
[12] = system: Mus musculus; assay: Body Weight Difference (BWD) of test animals administered with 12.5 mg/kg compound is determined on day 5 for P388 tumor cells; format: functional; procedure, shortened: as §1
[13] = system: Mus musculus; assay: Ability of 25 mg/kg of compound to kill tumor cells in mice is expressed as the log of the tumor cell population at the onset of treatment minus the log of the tumor cell population at the end of treatment; format: functional
[14] = system: Mus musculus; assay: The percent of the median survival time of test mice compared to control mice is determined for mice administered with 50 mg/kg compound; format: functional
[15] = system: Mus musculus; assay: Toxicity day evaluation was carried out on day 5 for animal dosed with 200 mg/kg compound; 5/6; format: organism-based; design: dose 200 mg/kg; conditions: in vivo
[16] = system: Mus musculus; assay: Toxicity day evaluation was carried out on day 5 for animal dosed with 100 mg/kg compound; 6/6; format: organism-based; design: dose 100 mg/kg; conditions: in vivo
[17] = system: Mus musculus; assay: Toxicity day evaluation was carried out on day 5 for animal dosed with 400 mg/kg compound; 6/6; format: organism-based; design: dose 400 mg/kg; conditions: in vivo
[18] = system: Mus musculus; assay: Toxicity day evaluation was carried out on day 5 for animal dosed with 12.5 mg/kg compound; 6/6; format: organism-based; design: dose 12.5 mg/kg; conditions: in vivo
[19] = system: Mus musculus; assay: Body Weight Difference (BWD) of test animals with P388 administered with 200 mg/kg compound is determined; format: functional; procedure, shortened: as §1
[20] = system: Mus musculus; assay: Toxicity day evaluation was carried out on day 5 for animal dosed with 50 mg/kg compound. Number of animals in initial test groups were 6; format: organism-based; design: dose 50 mg/kg; conditions: in vivo
[21] = system: Mus musculus; assay: Toxicity day evaluation was carried out on day 5 for animal dosed with 25 mg/kg compound. Number of animals in initial test groups were 6; format: organism-based; design: dose 25 mg/kg; conditions: in vivo
[22] = system: Mus musculus; assay: Body Weight Difference (BWD) of test animals with P388 administered with 400 mg/kg compound is determined; format: functional; procedure, shortened: as §1
[23] = system: Mus musculus; assay: Toxicity day evaluation was carried out on day 5 for animal dosed with 400 mg/kg compound. Number of animals in initial test groups were 6; format: organism-based; design: dose 400 mg/kg; conditions: in vivo
[24] = system: Mus musculus; assay: Ability of 50 mg/kg of compound to kill P388 tumor cells in mice is expressed as the log of the tumor cell population at the onset of treatment minus the log of the tumor cell population at the end of treatment.; format: functional
Procedure, shortened: (§2)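 P388 leukemia, 10^6 cells implanted ip on day 0. Drug given ip daily on days 1-5 as a saline suspension freshly prepared before injection. Log cell kill is computed from survival, with % T/C taken as median survival time of treated versus control mice.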

[25] = system: Mus musculus; assay: Body Weight Difference (BWD) of test animals with P388 administered with 25 mg/kg compound is determined; format: functional; procedure, shortened: as §1
[26] = system: Mus musculus; assay: Body Weight Difference (BWD) of test animals administered with 100 mg/kg compound is determined; format: functional
[27] = system: Mus musculus; assay: Toxicity day evaluation was carried out on day 5 for animal dosed with 200 mg/kg compound. Number of animals in initial test groups were 6; format: organism-based; design: dose 200 mg/kg; conditions: in vivo
[28] = system: Mus musculus; assay: Ability of 25 mg/kg of compound to kill P388 tumor cells in mice is expressed as the log of the tumor cell population at the onset of treatment minus the log of the tumor cell population at the end of treatment.; format: functional; procedure, shortened: as §2
[29] = system: Mus musculus; assay: The percent of the median survival time of test mice compared to control mice is determined for mice administered with 25 mg/kg compound.; format: functional
[30] = system: Mus musculus; assay: Body Weight Difference (BWD) of test animals with P388 administered with 50 mg/kg compound is determined; format: functional; procedure, shortened: as §1
[31] = system: Mus musculus; assay: Toxicity day evaluation was carried out on day 5 for animal dosed with 100 mg/kg compound. Number of animals in initial test groups were 6; format: organism-based; design: dose 100 mg/kg; conditions: in vivo
[32] = system: Mus musculus; assay: Ability of 400 mg/kg of compound to kill tumor cells in mice is expressed as the log of the tumor cell population at the onset of treatment minus the log of the tumor cell population at the end of treatment; format: functional
[33] = system: Mus musculus; assay: Toxicity day evaluation was carried out on day 5 for animal dosed with 200 mg/kg compound; 6/6; format: organism-based; design: dose 200 mg/kg; conditions: in vivo
[34] = system: Mus musculus; assay: The percent of the median survival time of test mice compared to control mice is determined for mice administered with 50 mg/kg compound.; format: functional

| SMILES | T/C [1] [%] | T/C [2] [%] | BWD [3] [g] | BWD [4] [g] | BWD [5] [g] | BWD [6] [g] | KE [7] | Survivors / animals tested [8] | Survivors / animals tested [9] | BWD [10] [g] | T/C [11] [%] | BWD [12] [g] | Survivors / animals tested [16] | Survivors / animals tested [17] | Survivors / animals tested [18] | Survivors / animals tested [33] | other results |
| --- | --- | --- | --- | --- | --- | --- | --- | --- | --- | --- | --- | --- | --- | --- | --- | --- | --- |
| CSc1nc(COC(=O)NC(C)C)c(COC(=O)NC(C)C)n1-c1ccccc1 | 97 | 90 | -2 | 0.3 | 0.6 | -4.8 | -1.64 | 6 | 6 | -2.8 | 100 | -0.2 | 6 | 6 | 6 | – | KE [13]: -1.55; T/C [14]: 95%; Survivors / animals tested [15]: 5 |
| COc1nc(COC(=O)NC(C)C)c(COC(=O)NC(C)C)n1C | – | – | – | – | – | – | – | – | – | – | – | – | – | – | – | – | BWD [19]: -2.6 g; Survivors / animals tested [20]: 6; Survivors / animals tested [21]: 6; BWD [22]: -4.2 g; Survivors / animals tested [23]: 6; KE [24]: 0.54; BWD [25]: -0.1 g; BWD [26]: -2.1 g; Survivors / animals tested [27]: 6; KE [28]: -0.6; T/C [29]: 130%; BWD [30]: -1 g; Survivors / animals tested [31]: 6 |
| CNC(=O)OCc1nc(SC)n(Cc2ccccc2)c1COC(=O)NC | – | – | 0.4 | 0.9 | – | -1.2 | -0.44 | 6 | – | -0.4 | – | – | 6 | 6 | – | 6 | KE [32]: -0.71 |
| CC(C)NC(=O)OCc1ncn(-c2ccccc2)c1COC(=O)NC(C)C | 91 | 90 | 0.6 | 0.8 | -0.1 | -2.3 | – | 6 | 6 | 0.2 | 90 | -0.4 | 6 | 6 | 6 | 6 | T/C [34]: 97% |

— ChEMBL document CHEMBL1124663, “Design, synthesis, antineoplastic activity, and chemical properties of bis(carbamate) derivatives of 4,5-bis(hydroxymethyl)imidazole” (J Med Chem, 1989)
